In the library only some 2.3% were active in any assay of this set; here they are far more common.
STEP inh = STEP (human) phosphatase inhibition; P54829; recombinant STEP, OMFP fluorogenic substrate, fluorescence; inhibition, % at 20 µM; actives 0.25% (n = 360,000); AID 588621;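 active = inhibition at 20 µM, scaled per plate between control wells, above about 37%, limit read from the data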;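 note: 0% = DMSO with enzyme and substrate and 100% = substrate only without enzyme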
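Also added – OMFP at 25 µM · Test system – STEP tyrosine phosphatase · Technique – FITC-channel fluorescence of OMFP product · Schedule – 20 min at room temperature, dark · Evaluation – control-normalized % inhibition with plate pattern correction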
SUMO1-SIM PPI = SUMO1-SIM interaction modulation | P63165 | SUMO1 binding to a labelled peptide, TR-FRET, 1 h | inhibition, % at 20 µM | actives 0.33% (n = 360,000); in the data active = inhibition above about 37%
DNMT1 inh = inhibitors of human DNMT1. DNMT1 molecular beacon, Hinp1I cleavage, fluorescence. AID 588458. inhibition (reported as % activation of signal), % at 10 µM. P26358. actives 0.83% (n = 360,000); in the data active = inhibition above about 50%
Rpn11 block = blocks the human proteasome subunit Rpn11 | human 26S proteasome, Ub4-pepOG fluorescence polarization; 20S core pre-blocked with epoxomicin | AID 588493 | actives 0.59% (n = 360,000) | inhibition, % at 20 µM;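 active = inhibition at 20 µM, scaled to each plate's controls, above about 33%, limit read from the data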
Scp1 inh = blocks human Scp-1 phosphatase activity. Q9GZU7. Recombinant Scp1, phosphopeptide, malachite green phosphate absorbance. inhibition, % at 20 µM. actives 0.88% (n = 340,000);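 active = inhibition above about 50% at 20 µM, limit read from the data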;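 note: plate controls were DMSO wells with enzyme for no effect and wells lacking enzyme for full effect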
Target sequence (Q9GZU7 76-261 limits assumed): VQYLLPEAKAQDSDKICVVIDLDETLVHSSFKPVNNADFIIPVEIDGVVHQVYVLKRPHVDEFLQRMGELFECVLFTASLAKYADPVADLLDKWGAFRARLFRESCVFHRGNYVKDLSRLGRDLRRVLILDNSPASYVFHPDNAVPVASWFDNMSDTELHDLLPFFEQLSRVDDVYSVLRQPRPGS
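Incubation: 45 min enzyme reaction at room temperature / System: truncated SCP-1 phosphatase (76-261aa) / Reagent: Phospho 17-mer peptide substrate / Buffer or medium: Acidic Tris acetate buffer with magnesium and detergent / Signal: absorbance at 630 nm / Doses: one concentration, 20 µM, with 1.0% DMSO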
LMPTP block = LMPTP (human) inhibition; recombinant LMPTP-A, OMFP fluorogenic substrate, fluorescence intensity; actives 0.22% (n = 360,000); P24666; inhibition, % at 20 µM; AID 651560;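 active = compounds that cut the enzyme signal by at least half of the control window in the single-dose screen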;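 note: plate controls were DMSO wells with enzyme plus substrate for no effect and substrate without enzyme for full effect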
Target sequence (P24666 whole entry, looked up): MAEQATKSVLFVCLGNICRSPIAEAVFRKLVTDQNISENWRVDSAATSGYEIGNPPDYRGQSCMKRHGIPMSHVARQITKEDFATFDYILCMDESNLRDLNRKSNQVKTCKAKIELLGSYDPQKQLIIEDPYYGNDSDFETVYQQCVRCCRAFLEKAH
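Assay system: LMPTP-A, protein tyrosine phosphatase of low molecular weight / Medium: pH 6.0 Bis-Tris buffer with DTT and Triton X-100 / Schedule: 50 min enzyme reaction at room temperature, protected from light / Measured by: endpoint fluorescence intensity from OMFP dephosphorylation / Read-out basis: % inhibition relative to no-enzyme and uninhibited control wells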
An asterisk follows results filed as active; / = no result shown.

SMILES	STEP inh	SUMO1-SIM PPI	DNMT1 inh	Rpn11 block	Scp1 inh	LMPTP block
CC(C)C(C(=O)OCC(=O)c1ccccc1)N1C(=O)C2C3C=CC(C3)C2C1=O (configuration not stated)	-1	0	0	-4	-7	-2
O=C(c1cnn(-c2ccccc2)c1)c1cc(F)ccc1O	1	-16	1	-8	-16	-1
COc1cc2c(cc1OC)/C(=C/C(=O)c1ccc(OC)c([N+](=O)[O-])c1)NCC2	3	42*	-12	13	-6	2
NS(=O)(=O)c1ccc(CCNC(=O)Cn2c(=O)c3cccn3c3cccnc32)cc1	2	3	2	8	1	2
Cc1c(-c2ccccc2)c(-c2ccc(OCCN(C)C)cc2)n2ccccc12	-2	-42	-4	30	-5	80*
COc1ccc(-c2csc(NC(=S)NC(=O)/C=C/c3ccco3)n2)cc1OC	5	58*	-8	33	-3	1
CC(C)C(=O)Nc1ccc(C(=O)N/N=C/C2CC3C=CC2C3)cc1 (configuration not stated)	1	40*	3	-4	-3	-1
CC(C)(C)OC(=O)C(C1NC(C(=O)O)C(C)(C)S1)N1C(=O)c2ccccc2C1=O (configuration not stated)	-3	3	6	2	-5	-2
Cc1cccc(Nc2cc(C)c3c(O)cccc3n2)c1C	5	-4	-29	4	-12	69*
c1ccc(-c2nc(NCCCN3CCOCC3)c3ccccc3n2)cc1	-1	3	-4	1	0	51*
Cc1cc(C(=O)COC(=O)C(C)NC(N)=O)c(C)n1Cc1ccco1 (configuration not stated)	-1	2	-2	-6	11	2
O=C1NC(=O)/C(=C\c2ccc(O)cc2O)S1	1	10	32	-34	53*	32
CN(CC(=O)Nc1ccccc1C(F)(F)F)C(=O)CCc1nc2sc3c(c2c(=O)[nH]1)CCCC3	-2	-19	2	17	-4	0
CCOc1cc2c(C#N)c(N3CCOCC3)nc(N)c2c(N)n1	1	12	18	8	12	9
Cc1cc2cc(CNC(=O)c3ccc4c(c3)OCO4)ccc2n1C	0	-22	-5	-13	-1	55*
CCCCn1c(NC(=O)c2ccccc2)c(C#N)c2nc3ccccc3nc21	2	42*	76*	/	-5	16
CN(Cc1ccccc1)C1=CC(=[N+]2CCCCC2)CC(C)(C)C1	0	-2	2	-11	104*	2
CN(CC(=O)Nc1cccc2ccccc12)C(=O)c1cccc(S(=O)(=O)N(C)C)c1	13	-12	0	0	-2	0
Cc1ccc(OCC(=O)Nc2ccncc2)c(C)c1	2	5	-2	2	-2	-2
COCC(C)n1c(C)cc(C(=O)COC(=O)CN=C2NS(=O)(=O)c3ccccc32)c1C (configuration not stated)	-1	3	-5	-2	-17	-1
Cc1nc(COC(=O)c2ccc(CO)cc2)cs1	0	-2	0	2	0	-2
Cc1cccn2c(=O)c3cc(C(=O)NCCc4ccccc4)c(=N)n(CCCn4ccnc4)c3nc12	-2	-5	13	5	4	64*
CCN(CC)CCNC(=O)c1ccc(NC(=O)c2cc(-c3ccco3)nc3ccccc23)cc1	1	-19	20	13	15	5
CCN(CC(=O)Nc1ccc(OC)cc1)C(=O)c1ccc2c(=O)n3c(nc2c1)CCC3	-1	-10	2	0	-2	-8
Cc1cc(C(=O)NCc2ccc(Cl)cc2)n(-c2ccccc2)n1	0	-3	0	-6	9	1
CC(=O)OC[C@]12CC[C@H]3[C@@](C)(CC[C@H]4C(C)(C)CCC[C@]34C)[C@@H]1CC(C1=CC(=O)OC1O)O2 (some centres not stated)	1	74*	58*	58*	/	4
